According to ChEMBL document CHEMBL4017549, “Structural Basis of Inhibition of ERα-Coactivator Interaction by High-Affinity N-Terminus Isoaspartic Acid Tethered Helical Peptides” (J Med Chem, 2017):
Calls of active or inactive are those of the source. No cut-off for these calls is given here. Peptide text beside a SMILES is read from it. * marks the point of attachment. FITC = O=C1OC2(c3ccc(O)cc3Oc3cc(O)ccc32)c2ccc(NC(=S)*)cc21; βAla = NCCC(=O)O

What was measured:
Progesterone receptor = target: T1, Progesterone receptor (Homo sapiens, UniProt P06401); assay: Binding affinity to recombinant human GST-tagged PGR LBD (678 to 933 residues) expressed in Escherichia coli BL21 star(DE3) after 40 mins in presence of progesterone by fluorescence polarization assay
T1 sequence (P06401 whole entry): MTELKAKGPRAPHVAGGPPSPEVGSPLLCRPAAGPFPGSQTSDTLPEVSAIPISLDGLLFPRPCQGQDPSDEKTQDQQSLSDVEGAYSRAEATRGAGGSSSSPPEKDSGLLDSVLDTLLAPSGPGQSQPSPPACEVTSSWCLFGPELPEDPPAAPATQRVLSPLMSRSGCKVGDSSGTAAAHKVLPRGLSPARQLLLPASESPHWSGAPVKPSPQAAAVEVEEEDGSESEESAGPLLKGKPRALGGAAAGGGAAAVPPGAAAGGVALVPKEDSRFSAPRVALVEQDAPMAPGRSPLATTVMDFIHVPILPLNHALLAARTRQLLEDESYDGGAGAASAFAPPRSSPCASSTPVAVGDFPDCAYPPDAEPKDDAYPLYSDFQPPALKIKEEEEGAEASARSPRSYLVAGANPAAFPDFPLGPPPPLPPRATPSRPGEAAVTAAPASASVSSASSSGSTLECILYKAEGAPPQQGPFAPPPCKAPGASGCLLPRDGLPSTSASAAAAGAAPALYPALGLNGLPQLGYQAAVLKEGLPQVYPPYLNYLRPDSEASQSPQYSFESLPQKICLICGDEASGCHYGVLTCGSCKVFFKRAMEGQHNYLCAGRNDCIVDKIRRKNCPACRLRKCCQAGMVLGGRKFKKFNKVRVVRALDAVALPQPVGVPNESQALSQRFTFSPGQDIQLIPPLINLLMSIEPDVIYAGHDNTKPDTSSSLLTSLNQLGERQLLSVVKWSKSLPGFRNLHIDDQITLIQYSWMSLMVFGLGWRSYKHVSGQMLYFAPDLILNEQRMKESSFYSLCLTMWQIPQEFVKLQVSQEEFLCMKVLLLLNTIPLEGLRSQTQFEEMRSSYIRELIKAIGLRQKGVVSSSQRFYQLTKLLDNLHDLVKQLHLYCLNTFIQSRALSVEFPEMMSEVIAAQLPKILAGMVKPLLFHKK
Summary of the method: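 FITC-labelled peptide at 10 nM final with increasing GST-PgR LBD in 20 mM Tris-HCl pH 8.0, 150 mM NaCl, 5% glycerol, 1 mM TCEP plus 10 μM progesterone. 40 min dark incubation, polarization at 298 K (ex 480/em 535 nm). KD by nonlinear regression against protein concentration.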

Estrogen receptor beta = Estrogen receptor beta (Homo sapiens, UniProt Q92731); assay: Binding affinity to recombinant human GFP-fused ERbeta LBD (259 to 498 residues) expressed in Escherichia coli BL21(DE3) after 40 mins in presence of 17beta-estradiol by fluorescence polarization assay
Estrogen receptor beta, sequence (Q92731 whole entry, the tested form may be a part): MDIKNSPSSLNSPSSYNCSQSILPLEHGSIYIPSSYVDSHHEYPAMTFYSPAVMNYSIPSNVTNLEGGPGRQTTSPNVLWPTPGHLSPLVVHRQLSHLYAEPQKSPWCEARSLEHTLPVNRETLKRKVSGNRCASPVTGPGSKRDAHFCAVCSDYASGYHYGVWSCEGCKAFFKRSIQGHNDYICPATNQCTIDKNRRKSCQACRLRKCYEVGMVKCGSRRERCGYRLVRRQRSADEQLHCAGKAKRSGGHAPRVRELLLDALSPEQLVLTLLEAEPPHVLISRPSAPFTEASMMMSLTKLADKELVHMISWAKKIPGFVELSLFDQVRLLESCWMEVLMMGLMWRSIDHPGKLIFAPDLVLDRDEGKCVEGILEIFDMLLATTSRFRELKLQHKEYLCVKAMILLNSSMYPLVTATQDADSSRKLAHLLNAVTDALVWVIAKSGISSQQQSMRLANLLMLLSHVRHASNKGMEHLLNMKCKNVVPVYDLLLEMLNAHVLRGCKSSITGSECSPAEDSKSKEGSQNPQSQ
Summary of the method: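 FITC-labelled peptide at 10 nM final, titrated with increasing purified LBD (ERβ LBD carrying C334S, C369S, C481S) in 20 mM Tris-HCl pH 8.0, 150 mM NaCl, 5% glycerol, 1 mM TCEP with 10 μM 17β-estradiol. Incubated 40 min in the dark, polarization read at 298 K (ex 480/em 535 nm). KD from nonlinear regression of polarization versus protein concentration.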

Estrogen receptor = target: T2, Estrogen receptor (Homo sapiens, UniProt P03372); assay: Binding affinity to recombinant human GFP-fused ERalpha LBD (301 to 553 residues) expressed in Escherichia coli BL21(DE3) after 40 mins in presence of 17beta-estradiol by fluorescence polarization assay
T2 sequence (P03372 whole entry): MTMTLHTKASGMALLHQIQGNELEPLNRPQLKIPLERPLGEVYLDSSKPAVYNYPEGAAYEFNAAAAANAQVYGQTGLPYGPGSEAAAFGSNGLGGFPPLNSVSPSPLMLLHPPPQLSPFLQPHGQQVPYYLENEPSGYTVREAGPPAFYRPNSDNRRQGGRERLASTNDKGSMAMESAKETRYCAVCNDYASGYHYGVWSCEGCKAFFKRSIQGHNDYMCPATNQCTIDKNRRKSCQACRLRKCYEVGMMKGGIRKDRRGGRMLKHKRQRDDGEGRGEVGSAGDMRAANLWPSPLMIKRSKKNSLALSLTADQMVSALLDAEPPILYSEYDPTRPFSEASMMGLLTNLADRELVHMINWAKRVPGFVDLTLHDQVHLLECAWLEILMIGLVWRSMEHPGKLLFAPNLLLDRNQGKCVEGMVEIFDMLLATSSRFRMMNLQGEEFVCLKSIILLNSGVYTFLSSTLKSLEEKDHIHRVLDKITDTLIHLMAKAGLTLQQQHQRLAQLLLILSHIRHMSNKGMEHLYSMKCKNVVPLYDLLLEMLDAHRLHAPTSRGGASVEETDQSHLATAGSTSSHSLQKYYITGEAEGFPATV

[1] = Drug uptake in human MCF7 cells at 5 uM after 3 hrs in presence of 10 nM E2 by DAPI-staining based confocal laser scanning microscopic analysis; details: mcf7, 3 h
Homo sapiens [2] = species: Homo sapiens; assay: Selectivity ratio of Kd for recombinant human ERbeta LBD (259 to 498 residues) to Kd for recombinant human ERalpha LBD (301 to 553 residues)
Summary of the method: (§1)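 Ratio of KD values, each from fluorescence polarization of 10 nM FITC-peptide titrated with the respective LBD after 40 min in the dark at 298 K, with the matching ligand in buffer (10 μM 17β-estradiol, progesterone or vitamin D3).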

[3] = target: T3, Estrogen receptor (Homo sapiens) (UniProt P03372); assay: Binding affinity to recombinant human GFP-fused ERalpha LBD (301 to 553 residues) expressed in Escherichia coli BL21(DE3) in presence of ERalpha inhibitor 4-hydroxytamoxifen by ITC
T3 sequence (whole entry): T2 sequence (P03372 whole entry)
Summary of the method: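 ITC at 25 °C. 50 μM peptide injected in 2 μL steps into 5 μM ERα LBD in 50 mM Tris pH 8.0, 150 mM NaCl, 1 mM TCEP containing 0.1 mM 4-hydroxytamoxifen instead of estradiol. Isotherm fitted.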

[4] = Drug uptake in human MCF7 cells assessed per million cells at 5 uM after 3 hrs by FACS analysis; assay type: ADME, cell-based; details: mcf7, 3 h
Summary of the method: (§2)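 Adherent cells seeded overnight, then exposed to 5 μM FITC-labelled peptide or DMSO in FBS-free medium, 3 h, 37 °C. After PBS washes (three), about 10000 cells per sample analysed by flow cytometry; mean cellular fluorescence intensity calculated. More than two independent experiments, SEM.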

Vitamin D3 receptor = target: T4, Vitamin D3 receptor (Homo sapiens, UniProt P11473); assay: Binding affinity to recombinant human GST-tagged VDR LBD (156 to 453 residues) expressed in Echerichia coli BL21 star (DE3) after 40 mins in presence of vitamin D3 by fluorescence polarization assay
T4 sequence (P11473 whole entry): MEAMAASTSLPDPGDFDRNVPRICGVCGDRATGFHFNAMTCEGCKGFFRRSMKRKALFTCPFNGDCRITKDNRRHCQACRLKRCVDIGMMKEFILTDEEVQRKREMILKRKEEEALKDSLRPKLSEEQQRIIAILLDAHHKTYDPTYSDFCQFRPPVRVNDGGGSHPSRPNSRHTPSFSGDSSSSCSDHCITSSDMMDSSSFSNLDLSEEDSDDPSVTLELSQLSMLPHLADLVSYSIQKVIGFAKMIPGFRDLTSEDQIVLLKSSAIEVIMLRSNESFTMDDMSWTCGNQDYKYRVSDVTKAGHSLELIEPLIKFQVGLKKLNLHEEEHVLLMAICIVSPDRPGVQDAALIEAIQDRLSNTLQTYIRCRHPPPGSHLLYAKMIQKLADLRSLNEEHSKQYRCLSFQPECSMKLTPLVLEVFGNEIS
Summary of the method: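 GST-VDR LBD titrated into 10 nM final FITC-labelled peptide in 20 mM Tris-HCl pH 8.0, 150 mM NaCl, 5% glycerol, 1 mM TCEP containing 10 μM vitamin D3. 40 min dark incubation, polarization at 298 K (ex 480/em 535 nm). KD by nonlinear regression.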

Homo sapiens [5] = species: Homo sapiens; assay: Selectivity ratio of Kd for recombinant human GST-tagged PGR LBD ([…] residues) to Kd for recombinant human ERalpha LBD (301 to 553 residues); summary of the method: as §1
[6] = target: T3, Estrogen receptor (Homo sapiens); assay: Binding affinity to recombinant human GFP-fused ERalpha LBD (301 to 553 residues) expressed in Escherichia coli BL21(DE3) in presence of 17beta-estradiol by ITC
Summary of the method: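 ITC at 25 °C. 2 μL injections of 50 μM peptide into 5 μM ERα LBD in 50 mM Tris pH 8.0, 150 mM NaCl, 1 mM TCEP, 0.1 mM 17β-estradiol. Binding isotherm fitted for affinity.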

[7] = Drug uptake in human U2OS cells assessed per million cells at 5 uM after 3 hrs by FACS analysis; assay type: ADME, cell-based; summary of the method: as §2
Homo sapiens [8] = species: Homo sapiens; assay: Selectivity ratio of Kd for recombinant human GST-tagged VDR LBD (156 to 453 residues) to Kd for recombinant human ERalpha LBD (301 to 553 residues); summary of the method: as §1

Kd (Progesterone receptor): 82 nM
Kd (Estrogen receptor beta): 213 nM
Kd (Estrogen receptor): 118 nM
Drug uptake [1]: Not Active
Selectivity ratio (Homo sapiens [2]): 1.8
Activity [3]: inactive
Drug uptake [4]: Active
Kd (Vitamin D3 receptor): 142 nM
Selectivity ratio (Homo sapiens [5]): 0.7
Activity [6]: Active
Drug uptake [7]: Active
Selectivity ratio (Homo sapiens [8]): 1.2
Structure (SMILES): CC[C@H](C)[C@H](NC(=O)[C@H](CCCCN)NC(=O)[C@H](Cc1cnc[nH]1)NC(=O)CCNC(=S)Nc1ccc2c(c1)C(=O)OC21c2ccc(O)cc2Oc2cc(O)ccc21)C(=O)N[C@@H](CC(C)C)C(=O)N[C@@H](Cc1cnc[nH]1)C(=O)N[C@@H](CCCNC(=N)N)C(=O)N[C@@H](CC(C)C)C(=O)N[C@@H](CC(C)C)C(=O)N[C@@H](CCC(N)=O)C(N)=O ({FITC-βAla}-HKILHRLLQ-NH2)
